# Reference: ChEMBL document CHEMBL1681778, “Synthesis and biological evaluation of 2,4-diaminoquinazoline derivatives as novel heat shock protein 90 inhibitors” (Bioorg Med Chem Lett, 2011)
# pIC50: −log10 of the molar value. The source made the active and inactive calls. The rule behind the calls is not given here.
# Key:
# DU-145 [1] = assay: Cytotoxicity against human DU145 cells at 10 uM after 2 days by MTT assay; assay type: functional; conditions: DU-145, 48 h
# DU-145 [2] = assay: Cytotoxicity against human DU145 cells after 2 days by MTT assay; assay type: functional, cell-based; conditions: DU-145, 48 h
# Summary of the method: (§1)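 Cells grown in RPMI 1640 with 10% heat-inactivated FBS at 37 °C and 5% CO2. Seeded at 3 × 10³ cells/well, then given a range of sample concentrations in duplicate for two days. Read by MTT-type dye and solubilization/stop solution, left overnight at room temperature to dissolve formazan, with OD at 570 nm.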
# HCT-116 [3] = assay: Cytotoxicity against human HCT116 cells after 2 days by MTT assay; assay type: functional, cell-based; conditions: HCT-116, 48 h; summary of the method: as §1
# HCT-116 [4] = assay: Cytotoxicity against human HCT116 cells at 10 uM after 2 days by MTT assay; assay type: functional; conditions: HCT-116, 48 h
# [5] = Cytotoxicity against human A375P cells after 2 days by MTT assay; assay type: functional, cell-based; conditions: 48 h; summary of the method: as §1
# HT-29 [6] = assay: Cytotoxicity against human HT-29 cells at 10 uM after 2 days by MTT assay; assay type: functional; conditions: HT-29, 48 h
# MCF7 [7] = assay: Cytotoxicity against human MCF7 cells at 10 uM after 2 days by MTT assay; assay type: functional; conditions: MCF7, 48 h
# HT-29 [8] = assay: Cytotoxicity against human HT-29 cells after 2 days by MTT assay; assay type: functional, cell-based; conditions: HT-29, 48 h; summary of the method: as §1
# [9] = Cytotoxicity against human A375P cells at 10 uM after 2 days by MTT assay; assay type: functional; conditions: 48 h
# MCF7 [10] = assay: Cytotoxicity against human MCF7 cells after 2 days by MTT assay; assay type: functional, cell-based; conditions: MCF7, 48 h; summary of the method: as §1
# [11] = target: T1, Heat shock protein HSP90 (Homo sapiens) (UniProt P07900+P08238); assay: Inhibition of HSP90 in human MCF7 cells assessed as induction of HSP70 expression at 5 uM after 24 hrs by Western blotting; assay type: cell-based
# Summary of the method: (§2)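 MCF-7 cells seeded at 10⁵ cells/well and grown to 60% confluency. Treated with compounds at 5 µM in 0.4% DMSO for 24 h, with DMSO alone as control. Her2 and Hsp70 levels detected by western blot.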
# [12] = target: T1, Heat shock protein HSP90 (Homo sapiens); assay: Inhibition of HSP90 in human MCF7 cells assessed as reduction of Her2 protein level at 5 uM after 24 hrs by Western blotting relative to control; assay type: cell-based; summary of the method: as §2
inhibition [11],inhibition [12] [%],SMILES,inhibition at 10 µM (DU-145 [1]) [%],pIC50 (DU-145 [2]),pIC50 (HCT-116 [3]),inhibition at 10 µM (HCT-116 [4]) [%],pIC50 [5],inhibition at 10 µM (HT-29 [6]) [%],inhibition at 10 µM (MCF7 [7]) [%],pIC50 (HT-29 [8]),inhibition at 10 µM [9] [%],pIC50 (MCF7 [10])
,,CCCCNc1nc(NCc2ccco2)c2ccccc2n1,89.9,5.30,5.26,94.8,5.04,92.3,66.7,5.53,,
,,Fc1ccc2nc(NCCCN3CCOCC3)nc(NCc3ccco3)c2c1,26.7,< 4.00,4.60,52.1,4.65,83.1,,5.03,,
,,COc1ccc(Nc2nc(NCc3ccco3)c3ccccc3n2)cc1,,4.46,,,,,64.5,4.91,,
,,Cc1cccc(N2CCN(CCCNc3nc(NCc4ccco4)c4cc(F)ccc4n3)CC2)c1C,95.9,5.58,5.94,97.3,5.55,96.7,,5.98,97.6,
,,c1coc(CNc2nc(NCCN3CCOCC3)nc3ccccc23)c1,,,,,,,95.8,,,5.67
,,CCCCNc1nc(NCc2ccco2)c2cc(F)ccc2n1,75.4,5.23,5.37,87.8,5.07,88.1,,5.52,,
,,CCN(CC)CCNc1nc(NCc2ccco2)c2cc(F)ccc2n1,26.6,,,26.4,,27.5,,,7.67,
,,COc1cccc2c1C(=O)c1c(O)c3c(c(O)c1C2=O)C[C@@](O)(C(=O)CO)C[C@@H]3O[C@H]1C[C@H](N)[C@H](O)[C@H](C)O1 [DOXORUBICIN],,,,,,,,6.09,,
,,CCCCCNc1nc(NCc2ccco2)c2cc(F)ccc2n1,83.6,5.14,5.39,94.2,5.13,,94.4,5.39,,
Active,> 50,Cc1cccc(N2CCN(CCCCNc3nc(NCc4ccco4)c4ccccc4n3)CC2)c1C,93.6,5.97,6.08,94.3,5.41,94.2,95.8,6.07,,5.50
,,Fc1ccc2nc(NCCCCN3CCN(c4cccc(Cl)c4Cl)CC3)nc(NCc3ccco3)c2c1,95.5,6.17,6.28,97.1,5.58,96.3,,6.41,97.3,
,,Fc1ccc2nc(NCCN3CCOCC3)nc(NCc3ccco3)c2c1,27.8,,,12.8,,9.68,,,28.6,
,,Fc1ccc2nc(NCCN3CCN(c4cccc(Cl)c4Cl)CC3)nc(NCc3ccco3)c2c1,,,6.00,,5.62,,95.5,,,
,,CCCCCNc1nc(NCc2ccco2)c2ccccc2n1,,4.94,,,,,,5.17,,
,,Fc1ccc2nc(NCCCCN3CCOCC3)nc(NCc3ccco3)c2c1,57.6,5.19,5.67,82,5.35,76.8,,5.87,62,
Active,< 50,Cc1cccc(N2CCN(CCCCNc3nc(NCc4ccco4)c4cc(F)ccc4n3)CC2)c1C,93.4,5.48,6.09,97.4,5.48,96.1,97.7,5.74,97.5,5.50
Active,< 50,Cc1cccc(N2CCN(CCCNc3nc(NCc4ccco4)c4ccccc4n3)CC2)c1C,91.5,6.03,6.11,93.2,5.52,94,95.9,6.08,,5.48
,,CCN(CC)CCNc1nc(NCc2ccco2)c2ccccc2n1,28.5,< 4.00,4.59,62.6,4.46,75.1,,4.95,,
,,c1coc(CNc2nc(NCCCN3CCOCC3)nc3ccccc23)c1,,4.10,,,,,,4.62,,
,,CN(C)CCCNc1nc(NCc2ccco2)c2ccccc2n1,,4.29,,,,,,5.35,,
,,COc1ccc(Nc2nc(NCc3ccco3)c3cc(F)ccc3n2)cc1,55.4,4.93,5.21,74,5.12,86.2,,5.36,,
Active,> 50,Clc1cccc(N2CCN(CCCNc3nc(NCc4ccco4)c4ccccc4n3)CC2)c1Cl,93.2,5.43,5.47,94.5,5.47,94.1,95.8,5.47,,5.53
Active,> 50,Clc1cccc(N2CCN(CCCCNc3nc(NCc4ccco4)c4ccccc4n3)CC2)c1Cl,94.3,5.41,5.49,94.7,5.43,94.8,95.8,5.47,,5.53
,,c1coc(CNc2nc(NCCCCN3CCOCC3)nc3ccccc23)c1,52.3,5.20,5.68,79.8,5.28,68.7,,5.87,59.2,
,,CCCCNc1nc(NCc2ccco2)c2cccc(F)c2n1,,,5.88,,5.58,,87,,,
,,c1coc(CNc2nc(NCCCN3CCCC3)nc3ccccc23)c1,40.1,4.45,4.79,67.5,4.71,87.5,,5.22,,
,,CN(C)CCNc1nc(NCc2ccco2)c2ccccc2n1,20,,,,,21.7,,,,
